Most compounds without a hit are left out; they make up all but 6.6% or so of the library.
M1 ag: agonists of M1 muscarinic receptor; CHO-M1 cells, Fluo-4 calcium fluorescence, agonist mode; hits give high values; B-score at 10 µM; actives 3% (n = 64,000); AID 626;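 active means fluorescence rise, raw or as B-score row- and column-corrected plate score, outside the 99.7% band of its plate's samples, either direction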
M1 antag: blocks the rat M1 muscarinic receptor response to acetylcholine | B-score at 10 µM | actives 3.4% (n = 64,000) | CHO-M1 cells, Fluo-4 calcium, ACh EC80 antagonist mode; hits give low values | AID 628;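 active means calcium fluorescence response, raw or row-and-column corrected B-score, differing from the plate sample mean either way at a set confidence level, mostly lower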
HER2 expr 66K: inhibitors of human Her2 kinase expression | actives 0.69% (n = 65,000) | HER2 level % of control, % at 10 µM | SKBR-3 HER2 protein level, AlphaScreen, 18-24 h; hits give low values | P04626 | AID 645;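 active means HER2 level under 5% of the carrier-only control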;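 further: 100% = DMSO carrier and 0% = 500 nM PU-H71 HSP90 inhibitor; lower value means stronger loss of Her2 protein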
HEK293 NFkB inh: lowers PMA/ionomycin-induced NF-kB signal in HEK293 cells | HEK-293 NF-kB luciferase reporter, luminescence | inhibition, % at 3 µM | actives 0.21% (n = 62,000);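 active means inhibition above the mean of all tested compounds plus 3 SD, cut at about 40% in these data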;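 further: 0% = stimulated DMSO wells and 100% = 10 µM reference inhibitor 5653914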
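Material: HEK-293 cells with stable firefly luciferase reporter driven by four HIV NF-kB elements / Also added: PMA plus ionomycin mix as NF-kB-activating stimulus / Compound dosing: 3 µM once, 0.30% DMSO / Times: 1 h pretreatment, 16 h stimulation, 37 °C / Signal: luminescence / Evaluation: per-plate % inhibition versus controls / Benchmarks: DMSO and 10 µM reference inhibitor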
BAP1 inh: inhibitors of human BAP1 deubiquitinase; Q92560; recombinant BAP1, Ub-AMC hydrolysis fluorescence kinetic; hits give low values; calls only at 20 µM; actives 0.48% (n = 72,000);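 active means activity remaining at or below 50% of control, provided the compound also passes the data quality filters; inactive means the rest, including low values that fail the filters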;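 further: 100% = DMSO wells rate and 0% = substrate alone blank rate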
Target sequence (Q92560 whole entry, looked up): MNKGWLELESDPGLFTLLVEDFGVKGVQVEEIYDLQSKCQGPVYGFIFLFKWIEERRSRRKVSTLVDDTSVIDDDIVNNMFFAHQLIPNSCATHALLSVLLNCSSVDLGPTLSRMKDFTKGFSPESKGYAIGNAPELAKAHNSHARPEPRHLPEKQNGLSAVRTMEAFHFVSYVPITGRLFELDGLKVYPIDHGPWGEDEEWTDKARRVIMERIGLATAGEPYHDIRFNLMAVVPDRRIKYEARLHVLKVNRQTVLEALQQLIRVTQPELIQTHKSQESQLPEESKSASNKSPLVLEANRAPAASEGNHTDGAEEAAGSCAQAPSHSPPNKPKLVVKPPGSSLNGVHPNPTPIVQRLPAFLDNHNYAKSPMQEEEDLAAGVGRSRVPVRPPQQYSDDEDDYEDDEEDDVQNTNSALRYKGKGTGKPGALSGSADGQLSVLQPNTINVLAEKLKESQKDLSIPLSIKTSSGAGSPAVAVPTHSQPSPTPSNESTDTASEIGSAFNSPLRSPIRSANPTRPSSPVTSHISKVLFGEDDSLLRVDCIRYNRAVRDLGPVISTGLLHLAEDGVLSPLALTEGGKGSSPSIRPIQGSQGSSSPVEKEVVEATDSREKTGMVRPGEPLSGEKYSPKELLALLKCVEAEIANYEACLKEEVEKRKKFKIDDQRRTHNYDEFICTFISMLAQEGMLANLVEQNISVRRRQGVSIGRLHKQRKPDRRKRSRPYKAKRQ
JNK3 blocker: JNK3 (human) kinase inhibition. P53779. purified JNK3 kinase activity, HTS. inhibition, % at 8 µM. actives 0.61% (n = 60,000); in the data active means inhibition above about 17%;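 further: 0% = DMSO and 100% = reference inhibitor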
* hit, by the source's call; i = inactive; nt = no result given; + = active, no number.

SMILES | M1 ag | M1 antag | HER2 expr 66K | HEK293 NFkB inh | BAP1 inh | JNK3 blocker
O=C(O)c1cccc(COc2ccccc2Cl)c1 | -1.1 | 0.59 | 133 | 92* | i | nt
CC(C)n1c(N2CCCCCC2)nc2c1c(=O)[nH]c(=O)n2C | nt | nt | nt | nt | i | nt
CCOC(=O)c1ccc(Oc2nc(NC)nc(OC)n2)cc1 | -0.5 | 2.7* | 92 | -5 | i | nt
CC12CC3(C)CC(C)(C1)CC(C(=O)NCCO)(C2)C3 | nt | nt | nt | nt | i | nt
Cc1ccc(OCC(=O)Nc2cc3nn(-c4ccccc4)nc3cc2C)cc1C | nt | nt | nt | nt | i | nt
CCOC(=O)N1CCN(C(=O)c2ccc3nc(N4CCCCC4)sc3c2)CC1 | -1.2 | 0.77 | 104 | -12 | i | 1
Cc1cc(NC(=O)CCC(=O)N(CCc2ccccc2)C(C(=O)NC2CCCC2)c2ccco2)no1 (configuration not stated) | 1.3 | 2.4* | 73 | 14 | i | -4
O=C(NCc1ccccc1)NC(=O)c1ccccc1 | -0.59 | -0.17 | 104 | 9 | i | 1
CN1CCN(CCCNc2nc3ccccc3c3nc(-c4ccccc4)nn23)CC1 | 1.9 | -2.2 | -10* | 13 | i | -1
CCOC(=O)Cn1nnnc1C(CC)N(Cc1cccs1)Cc1cc2cc(C)ccc2[nH]c1=O (configuration not stated) | 0.76 | 0.3 | 89 | 8 | nt | -4
CSCC[C@H](NC(=O)NCc1ccc(F)cc1)C(=O)O | -1.3 | 0.51 | -15* | 3 | i | -1
CCOC(=O)c1sc(NC(=O)COc2cccc(Cl)c2)nc1C | nt | nt | nt | nt | i | nt
COc1ccc(OC)c(C2/C(=C(\O)c3c(C)nc4ccccn34)C(=O)C(=O)N2CCCN(C)C)c1 (configuration not stated) | 1.2 | 2.4* | 77 | 20 | i | -1
S=c1[nH]nc(-c2ccncc2)n1Cc1ccco1 | -0.58 | -0.081 | 103 | 11 | i | nt
CCN(CC)c1ccc(-c2nn3c(-c4ccccc4OC)nnc3s2)cc1 | 0.21 | 0.2 | 25 | 58* | nt | 5
c1ccc(CN2CCC3(CC2)Nc2ccccc2CO3)cc1 | 17* | -2.8* | 120 | 3 | i | 1
COc1cc(C2Nc3ccccc3NC3=C2C(=O)CC(c2ccc4c(c2)OCO4)C3)cc(OC)c1O (configuration not stated) | nt | nt | nt | nt | i | nt
CC1CCN(C(=O)c2ccc([N+](=O)[O-])cc2NC(=O)c2cccs2)CC1 | nt | nt | nt | nt | i | nt
O=C(CSc1ncccc1-c1nc2ccccc2[nH]1)N1CCN(c2ccccc2F)CC1 | -0.3 | -0.41 | 121 | 23 | nt | 28*
COC(=O)c1ccc(Cn2c(O)c(N=O)c3ccccc32)o1 | -1.1 | 0.34 | 107 | nt | i | 20*
NC(=O)C1CCCN(C(=O)c2ccc(Cl)cc2)C1 (configuration not stated) | 0.26 | -0.95 | 124 | 12 | i | 6
O=C(Nc1ccccn1)c1c(O)c2ccccc2[nH]c1=O | nt | nt | nt | nt | i | nt
CCOC(=O)CNc1c(N2CCN(c3ccccn3)CC2)c(=O)c1=O | 0.31 | 1.1* | 94 | 18 | i | 0
COc1ccc(Br)cc1C1SCCN1S(=O)(=O)c1ccc(Cl)cc1 (configuration not stated) | nt | nt | nt | nt | i | nt
CCOC(=O)C(CO)(NC(C)=O)C(=O)OCC | -0.33 | 1.3* | 95 | 18 | i | 8
SMILES | M1 ag | M1 antag | HER2 expr 66K | HEK293 NFkB inh | BAP1 inh | JNK3 blocker
COc1ccc(N(C(=O)c2ccco2)S(=O)(=O)c2cccs2)cc1 | -0.032 | -0.28 | 56 | -2 | i | 0
O=C(O)CCCN1C(=O)c2ccc([N+](=O)[O-])cc2C1=O | nt | nt | nt | nt | i | nt
N=c1c2c(-c3ccccc3)c(-c3ccccc3)n(Cc3ccccc3)c2ncn1CCCn1ccnc1 | 0.72 | -0.73 | 3.3* | nt | i | -7
CCOc1ccc2c(c1)C(=C1SC(C(=O)OC)=C(C(=O)OC)S1)C(=S)C(C)(C)N2C(=O)CC(C)C | nt | nt | nt | nt | i | nt
C=CCOc1ccccc1/C=c1\sc2nc(-c3oc4ccccc4c3C)nn2c1=O | 5.2* | -0.28 | 85 | 7 | nt | -4
Cn1c(SC2=CS(=O)(=O)c3ccccc32)nc2ccccc21 | -0.84 | 0.21 | -22* | 6 | i | -2
